“And” between values parts separate entries of the source, which are not always exact repeats. Equal entries are not always repeated.
Key:
[1] = test system: Mus musculus; assay: Percentage increase in life span when the compound was administered intraperitoneally at dose of 60 mg/Kg in P388 leukemia in CDF1 mice was determined; type: functional; settings: P388, ip
Method in brief: (§1)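 CD2F1 male mice, 19–22 g, in groups of six, inoculated ip with 10⁶ P388 cells on day 0. Dosed ip once daily for 9 days from day 1, in saline, or for linear polyethers in aqueous 2% Tween 80. Deaths and survivors were recorded to 30 days, some to 60. T/C is mean survival, treated vs tumour-bearing control. %ILS = [(T−C)/C]×100. Average day-5 weight change was taken as toxicity.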

[2] = test system: Mus musculus; assay: Anticancer activity against P388 leukemia in CD2F1 male mice expressed as Average % weight change on day 5 as a measure of toxicity was reported at a dose of 20 mg/kg/day.; type: functional; method in brief: as §1
[3] = test system: Mus musculus; assay: Anticancer activity against P388 leukemia in CD2F1 male mice expressed as Average % weight change on day 5 as a measure of toxicity was reported at a dose of 60 mg/kg/day.; type: functional; method in brief: as §1
[4] = test system: Mus musculus; assay: Percentage increase in life span when the compound was administered intraperitoneally at dose of 20 mg/Kg in P388 leukemia in CDF1 mice was determined; type: functional; settings: P388, ip; method in brief: as §1
[5] = test system: Mus musculus; assay: Anticancer activity against P388 leukemia in CD2F1 male mice by 60 mg/kg/day.; type: functional; method in brief: as §1
[6] = test system: Mus musculus; assay: Compound was evaluated for the anticancer activity against P388 leukemia in CD2F1 male mice at a dose of 60 mg/kg/after 30 days; 0/6; type: functional; method in brief: as §1
[7] = partition coefficient with the use of 1-octanol / water solvent system; type: physicochemical
Method in brief: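 4 mL of 10 mM aqueous compound was stirred vigorously with 2 mL 1-octanol for 5 min at 25 °C. The aqueous layer was analysed by ³¹P NMR, and signal intensity (peak height × width at half-height) gave concentrations in each phase. P = [octanol]/[water].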

[8] = test system: Mus musculus; assay: Compound was evaluated for the anticancer activity against P388 leukemia in CD2F1 male mice at a dose of 20 mg/kg/after 30 days; 0/6; type: functional
[9] = test system: Mus musculus; assay: Compound was evaluated for the anticancer activity against P388 leukemia in CD2F1 male mice at a dose of 10 mg/kg/after 30 days; 0/6; type: functional; method in brief: as §1
[10] = test system: Mus musculus; assay: Compound was evaluated for the anticancer activity against P388 leukemia in CD2F1 male mice at a dose of 90 mg/kg/after 30 days; 6/6; type: functional; method in brief: as §1
[11] = test system: Mus musculus; assay: Anticancer activity against P388 leukemia in CD2F1 male mice by 20 mg/kg/day.; type: functional; method in brief: as §1
[12] = test system: Mus musculus; assay: Compound was evaluated for the anticancer activity against P388 leukemia in CD2F1 male mice at a dose of 30 mg/kg/day.; type: functional; method in brief: as §1
[13] = test system: Mus musculus; assay: Percentage increase in life span when the compound was administered intraperitoneally at dose of 40 mg/Kg in P388 leukemia in CDF1 mice was determined; type: functional; settings: P388, ip; method in brief: as §1
[14] = test system: Mus musculus; assay: Compound was evaluated for the anticancer activity against P388 leukemia in CD2F1 male mice at a dose of 40 mg/kg/day.; type: functional; settings: at 40 mg/kg/day
[15] = test system: Mus musculus; assay: Percentage increase in life span when the compound was administered intraperitoneally at dose of 90 mg/Kg in P388 leukemia in CDF1 mice was determined; type: functional; settings: P388, ip; method in brief: as §1
[16] = test system: Mus musculus; assay: Compound was evaluated for the anticancer activity against P388 leukemia in CD2F1 male mice at a dose of 6 mg/kg/after 30 days; 0/6
[17] = test system: Mus musculus; assay: Compound was evaluated for the anticancer activity against P388 leukemia in CD2F1 male mice at a dose of 40 mg/kg/after 30 days; 0/6; type: functional
[18] = test system: Mus musculus; assay: Anticancer activity against P388 leukemia in CD2F1 male mice expressed as Average % weight change on day 5 as a measure of toxicity was reported at a dose of 90 mg/kg/day.; type: functional; method in brief: as §1
[19] = test system: Mus musculus; assay: Compound was evaluated for the anticancer activity against P388 leukemia in CD2F1 male mice at a dose of 30 mg/kg/after 30 days; 0/6; type: functional; method in brief: as §1
[20] = test system: Mus musculus; assay: Anticancer activity against P388 leukemia in CD2F1 male mice expressed as Average % weight change on day 5 as a measure of toxicity was reported at a dose of 5 mg/kg/day.; type: functional; method in brief: as §1
[21] = test system: Mus musculus; assay: Percentage increase in life span when the compound was administered intraperitoneally at dose of 10 mg/Kg in P388 leukemia in CDF1 mice was determined; type: functional; settings: P388, ip; method in brief: as §1
[22] = test system: Mus musculus; assay: Percentage increase in life span when the compound was administered intraperitoneally at dose of 5 mg/Kg in P388 leukemia in CDF1 mice was determined; type: functional; settings: P388, ip; method in brief: as §1
[23] = test system: Mus musculus; assay: Compound was evaluated for the anticancer activity against P388 leukemia in CD2F1 male mice at a dose of 90 mg/kg/after 60 days; 5/6; type: functional; method in brief: as §1
[24] = test system: Mus musculus; assay: Percentage increase in life span when the compound was administered intraperitoneally at dose of 30 mg/Kg in P388 leukemia in CDF1 mice was determined; type: functional; settings: P388, ip; method in brief: as §1
[25] = test system: Mus musculus; assay: Percentage increase in life span when the compound was administered intraperitoneally at dose of 125 mg/Kg in P388 leukemia in CDF1 mice was determined; type: functional; settings: P388, ip; method in brief: as §1
[26] = test system: Mus musculus; assay: Anticancer activity against P388 leukemia in CD2F1 male mice expressed as Average % weight change on day 5 as a measure of toxicity was reported at a dose of 10 mg/kg/day.; type: functional; method in brief: as §1
[27] = test system: Mus musculus; assay: Anticancer activity against P388 leukemia in CD2F1 male mice expressed as Average % weight change on day 5 as a measure of toxicity was reported at a dose of 40 mg/kg/day.; type: functional; method in brief: as §1
[28] = test system: Mus musculus; assay: Compound was evaluated for the anticancer activity against P388 leukemia in CD2F1 male mice at a dose of 10 mg/kg/day.; type: functional; method in brief: as §1
[29] = test system: Mus musculus; assay: Compound was evaluated for the anticancer activity against P388 leukemia in CD2F1 male mice at a dose of 60 mg/kg/after 60 days; 1/6; type: functional; method in brief: as §1
[30] = test system: Mus musculus; assay: Anticancer activity against P388 leukemia in CD2F1 male mice expressed as Average % weight change on day 5 as a measure of toxicity was reported at a dose of 125 mg/kg/day.; type: functional; method in brief: as §1
[31] = test system: Mus musculus; assay: Anticancer activity against P388 leukemia in CD2F1 male mice expressed as Average % weight change on day 5 as a measure of toxicity was reported at a dose of 30 mg/kg/day.; type: functional; method in brief: as §1
[32] = test system: Mus musculus; assay: Compound was evaluated for the anticancer activity against P388 leukemia in CD2F1 male mice at a dose of 60 mg/kg/after 30 days; 3/6; type: functional; method in brief: as §1
[33] = test system: Mus musculus; assay: Compound was evaluated for the anticancer activity against P388 leukemia in CD2F1 male mice at a dose of 125 mg/kg/after 30 days; 0/6; type: functional; method in brief: as §1
[34] = test system: Mus musculus; assay: Compound was evaluated for the anticancer activity against P388 leukemia in CD2F1 male mice at a dose of 90 mg/kg/day.; type: functional; method in brief: as §1
[35] = test system: Mus musculus; assay: Anticancer activity against P388 leukemia in CD2F1 male mice expressed as Average % weight change on day 5 as a measure of toxicity was reported at a dose of 200 mg/kg/day.; type: functional
Method in brief: (§2)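 Positive-control arm of the NCI P388 protocol in CD2F1 male mice, groups of six, inoculated ip with 10⁶ cells on day 0. A single 200 mg/kg per day dose was given on day 1. Survival was followed to 30 days, with T/C and %ILS from mean survival times and day-5 average weight change as toxicity.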

[36] = test system: Mus musculus; assay: Anticancer activity against P388 leukemia in CD2F1 male mice. Number of survivors vs number of treated animals after 30 days were reported at a dose of 200 mg/kg/day; 0/6; type: functional; method in brief: as §2
[37] = test system: Mus musculus; assay: Percentage increase in life span when the compound was administered intraperitoneally at dose of 200 mg/Kg in P388 leukemia in CDF1 mice was determined; type: functional; settings: P388, ip; method in brief: as §2
[38] = test system: Mus musculus; assay: Compound was evaluated for the anticancer activity against P388 leukemia in CD2F1 male mice at a dose of 200 mg/kg/day.; type: functional; method in brief: as §2
[39] = test system: Mus musculus; assay: Anticancer activity against P388 leukemia in CD2F1 male mice expressed as Average % weight change on day 5 as a measure of toxicity was reported at a dose of 6 mg/kg/day.; type: functional; method in brief: as §1
[40] = test system: Mus musculus; assay: Compound was evaluated for the anticancer activity against P388 leukemia in CD2F1 male mice at a dose of 6 mg/kg/day.; type: functional; settings: at 6 mg/kg/day
[41] = test system: Mus musculus; assay: Compound was evaluated for the anticancer activity against P388 leukemia in CD2F1 male mice at a dose of 5 mg/kg/after 30 days; 1/6; type: functional
[42] = test system: Mus musculus; assay: Compound was evaluated for the anticancer activity against P388 leukemia in CD2F1 male mice at a dose of 60 mg/kg/after 60 days; 0/6; type: functional; method in brief: as §1
[43] = test system: Mus musculus; assay: Percentage increase in life span when the compound was administered intraperitoneally at dose of 6 mg/Kg in P388 leukemia in CDF1 mice was determined; type: functional; settings: P388, ip; method in brief: as §1

## S=P(N1CCOCCOCCOCCOCC1)(N1CC1)N1CC1
[1]
  ILS at 60 mg/kg: 80%
[2]
  Weight change: 7.9%
[3]
  Weight change: -6.4%
[4]
  ILS at 20 mg/kg: 24%
[5]
  T/C: 180% and 80%
[6]
  Survivors: 0
[7]
  Partition coefficient: 2.6
[8]
  Survivors: 0

## C1COCCOCCOCCOCCN1
[1]
  ILS at 60 mg/kg: 0%
[2]
  Weight change: 8.3%
[3]
  Weight change: 7.9%
[4]
  ILS at 20 mg/kg: 2%
[6]
  Survivors: 0
[8]
  Survivors: 0

## O=P(N1CCOCCOCCOCCOCC1)(N1CC1)N1CC1
[9]
  Survivors: 0
[10]
  Survivors: 6
[1]
  ILS at 60 mg/kg: 229%
[11]
  T/C: 199% and 99%
[12]
  T/C: 222% and 122%
[13]
  ILS at 40 mg/kg: 137%
[14]
  T/C: 237% and 137%
[15]
  ILS at 90 mg/kg: 287%
[2]
  Weight change: -2%
[16]
  Survivors: 0
[17]
  Survivors: 0
[18]
  Weight change: -1.8%
[19]
  Survivors: 0
[20]
  Weight change: 3.3%
[21]
  ILS at 10 mg/kg: 66%
[22]
  ILS at 5 mg/kg: 41%
[3]
  Weight change: -4.4%
[23]
  Survivors: 5
[24]
  ILS at 30 mg/kg: 122%
[25]
  ILS at 125 mg/kg: -13%
[4]
  ILS at 20 mg/kg: 99%
[26]
  Weight change: 6.2%
[27]
  Weight change: -6.8%
[28]
  T/C: 166% and 66%
[29]
  Survivors: 1
[30]
  Weight change: -9%
[31]
  Weight change: 0%
[32]
  Survivors: 3
[5]
  T/C: 329% and 229%
[33]
  Survivors: 0
[7]
  Partition coefficient: 1.32
[8]
  Survivors: 0
[34]
  T/C: 387% and 287%

## O=c1[nH]cc(F)c(=O)[nH]1 [FLUOROURACIL]
[35]
  Weight change: -4%
[36]
  Survivors: 0
[37]
  ILS at 200 mg/kg: 79%
[38]
  T/C: 179% and 79%

## O=P(N1CC1)(N1CC1)N1CC1 [TEPA]
[39]
  Weight change: -4%
[40]
  T/C: 236% and 136%
[41]
  Survivors: 1
[42]
  Survivors: 0
[43]
  ILS at 6 mg/kg: 136%

## S=P(N1CC1)(N1CC1)N1CC1 [THIOTEPA]
[16]
  Survivors: 0
[40]
  T/C: 241% and 141%
[43]
  ILS at 6 mg/kg: 141%
[7]
  Partition coefficient: 2.54

From ChEMBL document CHEMBL1123312, “In the search for new anticancer drugs. 17. Linear and cyclic polyether analogues of N,N:N',N':N'',N''-tri-1,2-ethanediylphosphoric triamide and N,N:N',N':N'',N''-tri-1,2-ethanediylphosphorothioic triamide” (J Med Chem, 1986)
